Experimental findings from ChEMBL document CHEMBL2434924, “Nonpeptidic angiotensin II AT₁ receptor antagonists derived from 6-substituted aminocarbonyl and acylamino benzimidazoles” (Eur J Med Chem, 2013) are described below.

Assay [1] addresses T1, Type-1 angiotensin II receptor (Homo sapiens, UniProt P30556).
T1 sequence (P30556 whole entry): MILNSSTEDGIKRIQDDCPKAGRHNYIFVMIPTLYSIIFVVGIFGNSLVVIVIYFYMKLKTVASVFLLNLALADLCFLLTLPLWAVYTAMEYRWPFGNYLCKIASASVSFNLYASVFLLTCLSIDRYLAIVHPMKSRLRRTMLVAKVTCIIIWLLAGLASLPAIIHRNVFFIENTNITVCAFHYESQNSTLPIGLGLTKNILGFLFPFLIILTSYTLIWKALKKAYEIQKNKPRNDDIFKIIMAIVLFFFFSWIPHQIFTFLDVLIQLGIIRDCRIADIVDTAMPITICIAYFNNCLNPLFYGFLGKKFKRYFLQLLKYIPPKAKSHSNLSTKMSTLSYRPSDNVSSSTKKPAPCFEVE
Put plainly: Displacement of [125I]-Sar1Ile8-angiotensin 2 from angiotensin 2 AT1 receptor (unknown origin) after 180 mins by gamma counting analysis. (In general: Loss of bound radioactivity is the signal in a displacement assay; it reports binding, not function.)

The target of assay [2] is T2, Type-2 angiotensin II receptor (Homo sapiens, UniProt P50052).
T2 sequence (P50052 whole entry): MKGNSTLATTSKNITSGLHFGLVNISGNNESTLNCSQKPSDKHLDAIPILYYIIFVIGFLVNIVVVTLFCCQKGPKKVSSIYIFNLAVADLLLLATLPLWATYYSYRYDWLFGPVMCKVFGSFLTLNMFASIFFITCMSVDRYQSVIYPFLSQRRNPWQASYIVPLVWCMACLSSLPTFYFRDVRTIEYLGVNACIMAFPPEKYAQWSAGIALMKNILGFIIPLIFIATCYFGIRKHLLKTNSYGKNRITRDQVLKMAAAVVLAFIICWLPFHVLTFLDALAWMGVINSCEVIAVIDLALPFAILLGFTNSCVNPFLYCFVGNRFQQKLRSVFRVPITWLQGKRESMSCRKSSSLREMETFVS
Put plainly: Displacement of [125I]-Sar1Ile8-angiotensin 2 from angiotensin 2 AT2 receptor (unknown origin) after 180 mins by gamma counting analysis.

Assay [3] can be described thus: Antagonist activity at angiotensin 2 receptor in Japanese white rabbit thoracic aorta assessed as inhibition of angiotensin 2-induced contraction after 60 mins by Schild plot analysis. It counts as tissue-based, Oryctolagus cuniculus. The method, boiled down:
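Helical aortic strips (3-4 mm wide, 15-20 mm long) in 10-mL baths of bicarbonate salt solution (CaCl2·2H2O 2.5, NaHCO3 25, glucose 11.1), 37 °C, 95% O2/5% CO2, isometric tension. 1 h equilibration with 15-min washes; 67 mM KCl sets maximal contraction; 30 min washout; antagonist or vehicle for 60 min, then cumulative Ang II curves, one per strip. Response as % of KCl maximum; pA2 from Schild plot.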

The subject of another assay is Rattus norvegicus. Put plainly: Antihypertensive activity in SHR rat assessed as decrease in blood pressure at 10 mg/kg, po by tail plethysmography. The class given is functional. The method, boiled down:
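Male SHR, 19-21 weeks old, n = 6 per group, with a vehicle group (water, 10 mL/kg). Single oral dose of 10 mg/kg. Blood pressure and heart rate measured by tail plethysmography in unanesthetized rats after a warming period.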

In assay [4] the target is T3, Type-1 angiotensin II receptor (Homo sapiens) (UniProt P30556).
T3 sequence (whole entry): T1 sequence (P30556 whole entry)
Put plainly: Ratio of losartan IC50 to compound IC50 for angiotensin 2 AT1 receptor (unknown origin).

Bounds are passed on as bounds.

The term IC50 denotes the concentration that gives 50% inhibition. Low values mean higher potency, high ones lower potency. The term pA2 denotes a measure of antagonist potency on a negative log scale. For `CCCc1nc2c(C)cc(NC(=O)c3ccc(C)cc3)cc2n1Cc1ccc(-c2ccccc2C(=O)O)cc1`, the results for the IC50 in assay [1] and in assay [2] were 4.9 nM and above 10000 nM, respectively. In addition, the pA2 in assay [3] stood at 8.25.

In the case of `CCCC(=O)Nc1cc(C)c2nc(CCC)n(Cc3ccc(-c4ccccc4C(=O)O)cc3)c2c1`, the results for the IC50 in assay [1] and in assay [2] were 0.3 nM and 53 nM, respectively.

Take `CCCc1nc2c(C)cc(C(=O)NCCCN3CCOCC3)cc2n1Cc1ccc(-c2ccccc2C(=O)O)cc1`: the IC50 in assay [1] turned out to be 10 nM; in assay [2] it was 718 nM.

`CCCCc1nc(Cl)c(CO)n1Cc1ccc(-c2ccccc2-c2nnn[nH]2)cc1` [LOSARTAN]: the pA2 in assay [3] stood at 7.92.

With `CCCNC(=O)c1cc(C)c2nc(CCC)n(Cc3ccc(-c4ccccc4C(=O)O)cc3)c2c1`, the IC50 in assay [1] came to 1340 nM.

In the case of `CCCc1nc2c(C)cc(C(=O)N3CCCCC3)cc2n1Cc1ccc(-c2ccccc2C(=O)O)cc1`, the IC50 in assay [1] is 20 nM; in assay [2] it was 42 nM.

`CCCc1nc2c(C)cc(C(=O)N3CCOCC3)cc2n1Cc1ccc(-c2ccccc2C(=O)O)cc1` registered an IC50 in assay [1] of 1010 nM.

On to `CCCc1nc2c(C)cc(C(=O)Nc3ccc(C)cc3)cc2n1Cc1ccc(-c2ccccc2C(=O)O)cc1`, for which the IC50 in assay [1] was 39 nM; in assay [2], 61 nM.

On to `CCCc1nc2c(C)cc(C(=O)NCCN3CCOCC3)cc2n1Cc1ccc(-c2ccccc2C(=O)O)cc1`, for which the values for the IC50 in assay [1] and in assay [2] were 11 nM and above 10000 nM, respectively. Moreover, the pA2 in assay [3] is reported as 8.2.

On to `CCCc1nc2c(C)cc(C(=O)NCCCc3ccccc3)cc2n1Cc1ccc(-c2ccccc2C(=O)O)cc1`, for which, in assay [1], the IC50 amounted to 115 nM.

On to `CCCc1nc2c(C)cc(NC(=O)CCc3ccccc3)cc2n1Cc1ccc(-c2ccccc2C(=O)O)cc1`, for which the IC50 in assay [1] was 0.1 nM; in assay [2], 149 nM. The Activity in the assay with Rattus norvegicus is above 30 mmHg. For the same compound, in assay [3], the pA2 is reported as 8.43. In assay [4], the Ratio IC50 was 10.

As to `CCCc1nc2c(C)cc(NC(=O)c3ccccc3)cc2n1Cc1ccc(-c2ccccc2C(=O)O)cc1`, the IC50 in assay [1] is 3.9 nM; in assay [2] it was 6 nM.

With `CCCCNC(=O)c1cc(C)c2nc(CCC)n(Cc3ccc(-c4ccccc4C(=O)O)cc3)c2c1`, the IC50 in assay [1] worked out at 13 nM; in assay [2], 164 nM.

In assay [1], `CCCc1nc2c(C)cc(NC(C)=O)cc2n1Cc1ccc(-c2ccccc2C(=O)O)cc1` returned an IC50 of 1430 nM.

In the case of `CCCc1nc2c(C)cc(NC(=O)OC)cc2n1Cc1ccc(-c2ccccc2C(=O)O)cc1`, the IC50 in assay [1] turned out to be 0.7 nM; in assay [2], 4370 nM. The pA2 in assay [3] is listed as 8.15.

Take `CCCc1nc2c(C)cc(C(=O)NCCc3ccccc3)cc2n1Cc1ccc(-c2ccccc2C(=O)O)cc1`: the IC50 in assay [1] is 3 nM; in assay [2], above 10000 nM. For the same compound, the Activity in the assay with Rattus norvegicus is given as above 30 mmHg. The pA2 in assay [3] is listed as 8.51. The Ratio IC50 in assay [4] came out at 10.

As for `CCCc1nc2c(C)cc(NC(=O)Cc3ccccc3)cc2n1Cc1ccc(-c2ccccc2C(=O)O)cc1`, the IC50 turned out to be 1.2 nM in assay [1] and 77 nM in assay [2]. For the same compound, the pA2 in assay [3] is 8.21.

For `CCCc1nc2c(C)cc(NC(=O)CC)cc2n1Cc1ccc(-c2ccccc2C(=O)O)cc1`, the IC50 turned out to be 0.4 nM in assay [1] and 78 nM in assay [2].
